# From ChEMBL document CHEMBL4842325, “Lanosterol 14α-demethylase (CYP51)/histone deacetylase (HDAC) dual inhibitors for treatment of Candida tropicalis and Cryptococcus neoformans infections” (Eur J Med Chem, 2021)
# Calls of active or inactive are those of the source. No cut-off for these calls is given here.
# Legend:
# Candida tropicalis [1] = test: Inhibition of CYP51 in Candida tropicalis 5008 assessed as eburicol level at 4 ug/ml by GC-MS analysis; parameters: scale not given: the % may be the effect or the level left; conditions: dose 4.0 µg/ml
# Cryptococcus neoformans [2] = test: Downregulation of HOS3 mRNA expression in Cryptococcus neoformans H99 at 2 ug/ml measured after 24 hrs by qRT-PCR analysis; format: functional; conditions: dose 2.0 µg/ml
# Method in brief: (§1)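 Exponentially growing C. neoformans H99 inoculated into 50 mL YPD with compound and incubated 35 °C for 24 h. Cells ground in liquid nitrogen before total RNA isolation, then reverse transcription and real-time RT-qPCR. Means ± SD of three independent assays.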
# Cryptococcus neoformans [3] = test: Inhibition of CYP51 in Cryptococcus neoformans H99 assessed as eburicol level at 4 ug/ml by GC-MS analysis (reference value: 39.82%); parameters: scale not given: the % may be the effect or the level left; conditions: dose 4.0 µg/ml
# Candida tropicalis [4] = test: Downregulation of ERG11 mRNA expression in Candida tropicalis 5008 at 4 ug/ml measured after 24 hrs by qRT-PCR analysis; format: functional; conditions: dose 4.0 µg/ml
# Method in brief: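 Exponential-phase C. tropicalis 5008 inoculated into 10 mL YPD with compound at several concentrations, DMSO as blank control. Incubated 35 °C for 24 h. Total RNA isolated on columns and reverse-transcribed. Real-time RT-PCR with ACT1 as internal control. Mean of 3 independent assays ± SD.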
# [5] = Inhibition of HDAC in Cryptococcus neoformans H99 using Boc-Lys(Ac)-AMC as substrate preincubated with protoplast for 12 hrs followed by incubation with substrate for 6 hrs by fluorimetric assay
# Candida tropicalis [6] = test: Antifungal activity against fluconazole-resistant Candida tropicalis 5008 assessed as inhibition of cell proliferation at 8 ug/ml measured for 48 hrs by time growth curve assay; format: functional, organism-based; conditions: dose 8.0 µg/ml
# Method in brief: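 Exponential-phase cells from YEPD resuspended in 3 mL fresh RPMI 1640 at 1 × 10⁵ cells/mL (C. tropicalis 5008) or 1 × 10⁶ cells/mL (C. neoformans H99). Compound at several concentrations; cultures shaken at 240 rpm, 30 °C. Growth read as OD₆₃₀ at 0, 6, 12, 24, 36 and 48 h. Done in triplicate.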
# [7] = Inhibition of HDAC in Candida tropicalis 5008 using Boc-Lys(Ac)-AMC as substrate preincubated with protoplast for 12 hrs followed by incubation with substrate for 6 hrs by fluorimetric assay
# Method in brief: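 Whole-cell assay on C. tropicalis 5008, 100 mg wet weight of exponential-phase cells. Cell wall removed with snailase to give protoplasts, which were dispersed in PBS. Protoplasts incubated with compound at 35 °C for 12 h. Boc-Lys(Ac)-AMC then added to a final 30 µM and incubated 37 °C for 6 h. Stop solution added, 37 °C for 2 h. Fluorescence read at Ex 360/Em 460 nm and converted to HDAC inhibition rate.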
# Candida tropicalis [8] = test: microbe, parasite or virus in culture; format: functional; conditions: 3890, time 48 hrs
# Cryptococcus neoformans [9] = test: Downregulation of HOS2 mRNA expression in Cryptococcus neoformans H99 at 2 ug/ml measured after 24 hrs by qRT-PCR analysis; format: functional; conditions: dose 2.0 µg/ml; method in brief: as §1
# Candida albicans [10] = test: Antifungal activity against fluconazole-sensitive Candida albicans 10061 assessed as inhibition of fungal growth; format: functional
# Candida tropicalis [11] = test: Inhibition of CYP51 in Candida tropicalis 5008 assessed as ergosterol level at 4 ug/ml by GC-MS analysis (reference value: 84.91%); parameters: scale not given: the % may be the effect or the level left; conditions: dose 4.0 µg/ml
# Candida albicans [12] = test: microbe, parasite or virus in culture; format: functional; conditions: 4108
# Cryptococcus neoformans [13] = test: Inhibition of CYP51 in Cryptococcus neoformans H99 assessed as lanosterol level at 4 ug/ml by GC-MS analysis; parameters: scale not given: the % may be the effect or the level left; conditions: dose 4.0 µg/ml
# Cryptococcus neoformans [14] = test: Downregulation of HOS1 mRNA expression in Cryptococcus neoformans H99 at 2 ug/ml measured after 24 hrs by qRT-PCR analysis; format: functional; conditions: dose 2.0 µg/ml; method in brief: as §1
# Cryptococcus neoformans [15] = test: microbe, parasite or virus in culture; format: functional; conditions: H99, time 72 hrs
# Candida albicans [16] = test: Antifungal activity against fluconazole-sensitive Candida albicans SC5314 assessed as inhibition of fungal growth; format: functional
# Cryptococcus neoformans [17] = test: Antifungal activity against Cryptococcus neoformans H99 infected in ICR mouse model assessed as reduction in fungal burden in brain at 20 mg/kg, po administered once a day for 5 days; format: functional, organism-based; conditions: time 5.0 day
# Method in brief: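 Immunosuppression by intraperitoneal cyclophosphamide 24 h before infection. Infected on day 0 by intravenous 2 × 10⁵ CFU C. neoformans H99. Oral treatment once daily for 5 consecutive days, starting 24 h post infection; saline group as blank. Brains taken on day 6 and homogenized, dilutions plated on SDA at 35 °C for 48 h. Colonies counted for burden; groups compared by ANOVA.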
# Cryptococcus neoformans [18] = test: Downregulation of HDA1 mRNA expression in Cryptococcus neoformans H99 at 2 ug/ml measured after 24 hrs by qRT-PCR analysis; format: functional; conditions: dose 2.0 µg/ml; method in brief: as §1
# Candida albicans [19] = test: Antifungal activity against fluconazole-sensitive Candida albicans 9770 assessed as inhibition of fungal growth; format: functional
# Cryptococcus neoformans [20] = test: Downregulation of CAP64 gene expression in Cryptococcus neoformans H99 at 2 ug/ml measured after 24 hrs by qRT-PCR analysis; format: functional; conditions: dose 2.0 µg/ml; method in brief: as §1
# Candida albicans [21] = test: microbe, parasite or virus in culture; format: functional; conditions: 7781
# Cryptococcus neoformans [22] = test: Downregulation of CAP10 gene expression in Cryptococcus neoformans H99 at 2 ug/ml measured after 24 hrs by qRT-PCR analysis; format: functional; conditions: dose 2.0 µg/ml
# Method in brief: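 Exponential-phase C. neoformans H99 inoculated into 50 mL YPD with compound. Incubated 35 °C for 24 h, then cultures ground in liquid nitrogen for RNA isolation. Transcript levels of capsule-associated genes quantified by RT-qPCR. Three independent experiments, mean ± SD, t-test.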
# Cryptococcus neoformans [23] = test: Downregulation of RPD3 mRNA expression in Cryptococcus neoformans H99 at 2 ug/ml measured after 24 hrs by qRT-PCR analysis; format: functional; conditions: dose 2.0 µg/ml; method in brief: as §1
# Candida tropicalis [24] = test: Inhibition of CYP51 in Candida tropicalis 5008 assessed as obtusifoliol level at 4 ug/ml by GC-MS analysis; parameters: scale not given: the % may be the effect or the level left; conditions: dose 4.0 µg/ml
# Candida tropicalis [25] = test: microbe, parasite or virus in culture; format: functional; conditions: 5008, time 48 hrs
# Cryptococcus neoformans [26] = test: Downregulation of CLR62 mRNA expression in Cryptococcus neoformans H99 at 2 ug/ml measured after 24 hrs by qRT-PCR analysis; format: functional; conditions: dose 2.0 µg/ml; method in brief: as §1
# Cryptococcus neoformans [27] = test: Inhibition of capsule formation in Cryptococcus neoformans H99 assessed as reduction in capsule size at 40 to 50 ug/ml incubated for 24 hrs by laser scanning confocal microscopic analysis; format: functional; conditions: dose 40-50 µg/ml
# Method in brief: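 Exponential C. neoformans H99 resuspended in PBS at 1 × 10⁷ cells/mL. Cells cultured in DMEM with FBS and compound at 37 °C under 10% CO₂ for 24 h, with an untreated control. Stained with India ink and imaged by laser scanning confocal microscopy at 63×, 10 random fields. Whole-cell and cell-body diameters measured to derive capsule size.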
smiles,measurement,setting,value
O=C(CCCCCCCOc1ccc(CN2CCN(CC(O)(Cn3cncn3)c3ccc(F)cc3F)CC2)cc1)NO (configuration not stated),Activity,Candida tropicalis [1],69.3%
same,inhibition,Cryptococcus neoformans [2],Active
same,Activity,Cryptococcus neoformans [3],71.3%
same,inhibition,Candida tropicalis [4],Active
same,IC50,[5],12.6 µM
same,Activity,Candida tropicalis [6],Active
same,IC50,[7],2.38 µM
same,MIC80,Candida tropicalis [8],0.5 µg/mL
same,inhibition,Cryptococcus neoformans [9],Active
same,MIC80,Candida albicans [10],16 µg/mL
same,Activity,Candida tropicalis [11],1.51%
same,MIC80,Candida albicans [12],8 µg/mL
same,Activity,Cryptococcus neoformans [13],9.59%
same,inhibition,Cryptococcus neoformans [14],Active
same,MIC80,Cryptococcus neoformans [15],0.5 µg/mL
same,MIC80,Candida albicans [16],8 µg/mL
same,Activity,Cryptococcus neoformans [17],Active
same,inhibition,Cryptococcus neoformans [18],Active
same,MIC80,Candida albicans [19],16 µg/mL
same,inhibition,Cryptococcus neoformans [20],inactive
same,MIC80,Candida albicans [21],1 µg/mL
same,inhibition,Cryptococcus neoformans [22],Active
same,inhibition,Cryptococcus neoformans [23],Active
same,Activity,Candida tropicalis [24],16%
same,MIC80,Candida tropicalis [25],0.5 µg/mL
same,inhibition,Cryptococcus neoformans [26],Active
same,inhibition,Cryptococcus neoformans [27],Active
